Laboratory results published in ChEMBL document CHEMBL4311980, “Discovery of 2-isoxazol-3-yl-acetamide analogues as heat shock protein 90 (HSP90) inhibitors with significant anti-HIV activity” (Eur J Med Chem, 2019).
Values belong to the molecule of their own block, whether it stands above or below them. Calls of active or inactive are those of the source. No cut-off for these calls is given here.

How the values were obtained:
[1] = Cytotoxicity against human CEM-GFP cells assessed as reduction in cell viability after 48 hrs by MTT assay; type: cell-based
Summary of the method: (§1)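 Cells were seeded at 25,000/well in complete medium with compound at different concentrations, with untreated and DMSO controls, and incubated 48 h. MTT (5 mg/mL stock) was added for 4 h at 37 °C in the dark. Formazan was dissolved in isopropanol and A570 read. CC50 and highest non-cytotoxic concentration were derived from this assay.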

[2] = Cytotoxicity against human TZM-bl cells assessed as maximum non-cytotoxic concentration after 48 hrs by MTT assay; type: cell-based; details: read-out: MNCC; summary of the method: as §1
[3] = system: Human immunodeficiency virus 1; test: Antiviral activity against HIV-1 NL4-3 infected in human CEM-GFP cells assessed as suppression of viral replication by measuring reduction in p24 level measured at 72 hrs post-infection by ELISA; type: functional, organism-based; details: Human immunodeficiency virus 1, NL4-3, CEM-GFP
Summary of the method: (§2)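 Cells were incubated with 0.5 MOI virus in the presence of polybrene at 37 °C for 4 h with intermittent mixing, then washed and plated in complete RPMI-1640. Compound added at different concentrations, with untreated and DMSO controls. PBMC were PHA-activated. Supernatant p24 measured by capture ELISA (A450) at 72 h. % inhibition calculated relative to untreated cells.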

[4] = system: Human immunodeficiency virus 1; test: Antiviral activity against HIV-1 NL4-3 infected in human TZM-bl cells assessed as reduction in viral replication at 1000 nM measured at 48 hrs post-infection by steady-glo reporter gene assay relative to control; type: functional; details: Human immunodeficiency virus 1, NL4-3, TZM-bl
Summary of the method: (§3)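 TZM-bl cells (0.15×10^6/well) were infected with 0.5 MOI HIV-1 NL4-3 12 h after seeding and treated at the highest non-cytotoxic concentration, which was set by MTT assay. At 48 h post-infection, cells were lysed and mixed 1:1 with Steady-Glo substrate, and luminescence was read.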

[5] = Therapeutic index, ratio of CC50 for human CEM-GFP cells to IC50 for antiviral activity against HIV-1 NL4-3 infected in human CEM-GFP cells; type: toxicity, cell-based; details: read-out: Ratio CC50/IC50
Summary of the method: (§4)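 IC50 was determined from p24 ELISA 72 h after 0.5 MOI HIV-1 NL4-3 infection with compound at different concentrations. Therapeutic index = CC50/IC50.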

[6] = system: Human immunodeficiency virus 1; test: Antiviral activity against HIV1 NL4-3 infected in human TZM-bl cells assessed as reduction in viral replication at 100 nM measured at 48 hrs post-infection by steady-glo reporter gene assay relative to control; type: functional; details: Human immunodeficiency virus 1, NL4-3, TZM-bl; summary of the method: as §3
[7] = system: Human immunodeficiency virus 1; test: Antiviral activity against HIV-1 subtype C isolate indeiC infected in human CEM-GFP cells assessed as suppression of viral replication by measuring reduction in p24 level measured at 72 hrs post-infection by ELISA; type: functional, organism-based; summary of the method: as §2
[8] = Cytotoxicity against human Jurkat J6 cells assessed as reduction in cell viability after 48 hrs by MTT assay; type: cell-based; summary of the method: as §1
[9] = system: Human immunodeficiency virus 1; test: Antiviral activity against HIV-1 NL4-3 infected in human Jurkat J6 cells assessed as suppression of viral replication by measuring reduction in p24 level measured at 72 hrs post-infection by ELISA; type: functional, organism-based; details: Human immunodeficiency virus 1, Jurkat; summary of the method: as §2
[10] = Therapeutic index, ratio of CC50 for human U937 cells to IC50 for antiviral activity against HIV-1 NL4-3 infected in human U937 cells; type: toxicity, cell-based; details: read-out: Ratio CC50/IC50; summary of the method: as §4
[11] = system: Human immunodeficiency virus 1; test: Antiviral activity against R5X4 tropic HIV-1 subtype-B 89.6 infected in human PBMC assessed as suppression of viral replication by measuring reduction in p24 level measured at 72 hrs post-infection by ELISA; type: functional, organism-based; details: M:B_89.6; summary of the method: as §2
[12] = system: HIV-1 M:B; test: Antiviral activity against X4 tropic HIV-1 subtype-B 3B infected in human CEM-GFP cells assessed as suppression of viral replication by measuring reduction in p24 level measured at 72 hrs post-infection by ELISA; type: functional, cell-based; summary of the method: as §2
[13] = system: Human immunodeficiency virus 1; test: Antiviral activity against 0.01 to 0 1 MOI HIV-1 NL4-3 infected in human CEM-GFP cells assessed as suppression of viral replication by measuring reduction in p24 level at 1 uM measured at 72 hrs post-infection by ELISA; type: functional, organism-based
Summary of the method: (§5)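 Cells infected with HIV-1 NL4-3 at MOI 0.01, 0.1 or 1 in the presence of polybrene at 37 °C for 4 h. Cells then washed in serum-free RPMI-1640 and plated in complete RPMI-1640 with compound at its highest non-cytotoxic concentration. Untreated and DMSO controls. Supernatant p24 measured by antigen-capture ELISA (A450) at 72 h post-infection. % inhibition = (untreated − treated p24)/untreated p24 × 100.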

[14] = system: HIV-1 M:B; test: Antiviral activity against X4 tropic HIV-1 subtype-B 3B infected in human PBMC assessed as suppression of viral replication by measuring reduction in p24 level measured at 72 hrs post-infection by ELISA; type: functional; summary of the method: as §2
[15] = Cytotoxicity against human PBMC assessed as reduction in cell viability after 48 hrs by MTT assay; type: cell-based; summary of the method: as §1
[16] = target: Protease (Human immunodeficiency virus 1) (UniProt Q9YQ12); test: Inhibition of HIV-1 protease at 1 uM using synthetic peptide as substrate after 15 mins by fluorimetric based assay
Summary of the method: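 Cell-free fluorometric protease kit. HIV-1 protease was diluted in reaction buffer and loaded at 10 nmol/well with or without compound. Indinavir served as positive control, with untreated and DMSO controls. Fluorescence (Ex/Em 330/450 nm) was read 15 min after addition. n = 3.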

[17] = Cytotoxicity against human U937 cells assessed as reduction in cell viability after 48 hrs by MTT assay; type: cell-based, U-937; summary of the method: as §1
[18] = system: Human immunodeficiency virus 1; test: Antiviral activity against HIV-1 subtype C isolate indeiC infected in human PBMC cells assessed as suppression of viral replication by measuring reduction in p24 level measured at 72 hrs post-infection by ELISA; type: functional, organism-based; summary of the method: as §2
[19] = Therapeutic index, ratio of CC50 for human PBMC to IC50 for antiviral activity against HIV-1 NL4-3 infected in human PBMC; type: toxicity; details: read-out: Ratio CC50/IC50; summary of the method: as §4
[20] = system: HIV-1 M:B; test: Antiviral activity against R5 tropic HIV-1 subtype-B ADA infected in human PBMC assessed as suppression of viral replication by measuring reduction in p24 level measured at 72 hrs post-infection by ELISA; type: functional; summary of the method: as §2
[21] = target: Human immunodeficiency virus type 1 reverse transcriptase (Human immunodeficiency virus 1) (UniProt Q72547); test: Inhibition of HIV-1 reverse transcriptase RNA-dependent DNA polymerase activity assessed as reduction in biotin-dUTP incorporation at 1 uM using poly(A)/oligo (dT)15 as template/primer by ELISA
Summary of the method: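 RNA-dependent DNA polymerase activity of HIV-1 RT was tested with a colorimetric reverse transcriptase kit. Nevirapine served as positive control, with untreated and DMSO vehicle wells. Compound was tested at its highest non-cytotoxic concentration. n = 3.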

[22] = target: Heat shock protein HSP90 (Homo sapiens) (UniProt P07900+P08238); test: Inhibition of HSP90 (unknown origin) expressed in HEK-293T cells assessed as reduction in Tat-mediated transactivation at 1 uM measured at 48 hrs post-transfection by LTR-driven luciferase reporter gene assay; type: cell-based
Summary of the method: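 HEK-293T cells were co-transfected with p-LTR-Luc and Tat using PEI in the presence or absence of compound. At 48 h post-transfection, cells were harvested and luminescence and fluorescence were measured.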

[23] = system: Human immunodeficiency virus 1; test: Antiviral activity against HIV-1 NL4-3 infected in CEM-GFP cells assessed as reduction in HSP90 expression measured at 72 hrs post-infection by immunoblotting analysis; type: functional, organism-based
Summary of the method: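 CEM-GFP cells were infected with 0.5 MOI HIV-1 NL4-3 with or without compound, with DMSO as vehicle control. At 72 h post-infection, HSP90 protein was measured by immunoblotting and quantified by densitometry.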

[24] = Therapeutic index, ratio of CC50 for human Jurkat J6 cells to IC50 for antiviral activity against HIV-1 NL4-3 infected in human Jurkat J6 cells; type: toxicity, cell-based; details: read-out: Ratio CC50/IC50; summary of the method: as §4
[25] = system: Human immunodeficiency virus 1; test: Antiviral activity against HIV-1 NL4-3 infected in human U937 cells assessed as suppression of viral replication by measuring reduction in p24 level measured at 72 hrs post-infection by ELISA; type: functional, organism-based; details: Human immunodeficiency virus 1, U-937, 72 h; summary of the method: as §2
[26] = system: Human immunodeficiency virus 1; test: Antiviral activity against HIV-1 NL4-3 infected in human PBMC assessed as suppression of viral replication by measuring reduction in p24 level measured at 72 hrs post-infection by ELISA; type: functional, organism-based; details: Human immunodeficiency virus 1, 72 h; summary of the method: as §2
[27] = Ratio of therapeutic index for compound to therapeutic index of AUY922
[28] = Ratio of therapeutic index for compound to therapeutic index of AZT
[29] = system: HIV-1 M:B; test: Antiviral activity against R5 tropic HIV-1 subtype-B ADA infected in human CEM-GFP cells assessed as suppression of viral replication by measuring reduction in p24 level measured at 72 hrs post-infection by ELISA; type: functional, cell-based; summary of the method: as §2
[30] = system: Human immunodeficiency virus 1; test: Antiviral activity against 0.01 to 0 1 MOI HIV-1 NL4-3 infected in human PBMC assessed as suppression of viral replication by measuring reduction in p24 level at 1 uM measured at 72 hrs post-infection by ELISA; type: functional, organism-based; summary of the method: as §5
[31] = system: Human immunodeficiency virus 1; test: Antiviral activity against R5X4 tropic HIV-1 subtype-B 89.6 infected in human CEM-GFP cells assessed as suppression of viral replication by measuring reduction in p24 level measured at 72 hrs post-infection by ELISA; type: functional, organism-based; details: M:B_89.6; summary of the method: as §2

Sequence of Protease (Human immunodeficiency virus 1) (Q9YQ12 as listed by the source): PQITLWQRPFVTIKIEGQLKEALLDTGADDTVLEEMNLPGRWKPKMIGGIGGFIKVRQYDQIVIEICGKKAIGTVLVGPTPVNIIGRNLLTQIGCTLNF

- IC50 [9]: 0.0527 µM
- inhibition [16]: inactive
- IC50 [3]: 0.0395 µM
- inhibition [21]: inactive
- inhibition [22]: Active
- IC50 [25]: 0.053 µM
- IC50 [26]: 0.0562 µM
SMILES: CC(C)NC(=O)Cc1cc(-c2ccccc2)on1
- inhibition [7]: Active
- CC50 at 48 h [8]: 60.3 µM
- selectivity ratio [10]: 1070
- CC50 at 48 h [1]: 65.6 µM
- MNTC at 48 h [2]: 1000 nM
- inhibition [11]: Active
- inhibition [12]: Active
- inhibition [13]: Active
- inhibition [14]: Active
- CC50 at 48 h [15]: 67.9 µM
- CC50 at 48 h [17]: 56.6 µM
- inhibition [18]: Active
- selectivity ratio [19]: 1210
- inhibition [20]: Active
- Activity [23]: Active
- selectivity ratio [24]: 1140
- Ratio [27]: 3.5
- inhibition at 1 µM [4]: 85%
- Ratio [28]: 1.5
- selectivity ratio [5]: 1660
- inhibition [29]: Active
- inhibition [30]: Active
- inhibition [31]: Active

- IC50 [3]: 0.253 µM
SMILES: O=C(Cc1cc(-c2ccccc2)on1)Nc1ccccc1O
- CC50 at 48 h [1]: 42.9 µM
- MNTC at 48 h [2]: 1000 nM
- inhibition at 1 µM [4]: 94.8%
- selectivity ratio [5]: 170

- IC50 [3]: 0.0663 µM
SMILES: CCNC(=O)c1noc(-c2cc(C(C)C)c(O)cc2O)c1-c1ccc(CN2CCOCC2)cc1 [LUMINESPIB]
- CC50 at 48 h [1]: 31.1 µM
- MNTC at 48 h [2]: 1000 nM
- inhibition at 1 µM [4]: 88.3%
- selectivity ratio [5]: 470

Continued, molecule first:

SMILES: Cc1ccc(NC(=O)Cc2cc(-c3ccccc3)on2)cc1
- CC50 at 48 h [1]: 44 µM
- MNTC at 48 h [2]: 1000 nM
- IC50 [3]: 0.0868 µM
- inhibition at 1 µM [4]: 98.4%
- selectivity ratio [5]: 507

SMILES: Cc1ccccc1NC(=O)Cc1cc(-c2ccccc2)on1
- MNTC at 48 h [2]: 1000 nM
- inhibition at 1 µM [4]: 23.5%

SMILES: Cc1ccc(NC(=O)Cc2cc(-c3cccs3)on2)cc1
- MNTC at 48 h [2]: 100 nM
- inhibition at 0.1 µM [6]: 56.9%

SMILES: O=C(Cc1cc(-c2ccccc2)on1)Nc1ccccc1
- CC50 at 48 h [1]: 23 µM
- MNTC at 48 h [2]: 1000 nM
- IC50 [3]: 0.288 µM
- inhibition at 1 µM [4]: 89.1%
- selectivity ratio [5]: 79.8

SMILES: O=C(Cc1cc(-c2ccco2)on1)Nc1ccc(O)cc1
- MNTC at 48 h [2]: 1000 nM
- inhibition at 1 µM [4]: 53.1%

SMILES: Cc1cn([C@H]2C[C@H](N=[N+]=[N-])[C@@H](CO)O2)c(=O)[nH]c1=O [ZIDOVUDINE]
- CC50 at 48 h [1]: 13.9 µM
- IC50 [3]: 0.0127 µM
- selectivity ratio [5]: 1090
